Results on 3 compounds are retold here after ChEMBL document CHEMBL4376870, “Structure-Activity Relationship in Pyrazolo[4,3-c]pyridines, First Inhibitors of PEX14-PEX5 Protein-Protein Interaction with Trypanocidal Activity” (J Med Chem, 2020).

pEC50: −log10 of the molar value. Where only a bound is given, the exact number is not on record here.

The target in data set [1] is Peroxisomal membrane protein PEX14 (Homo sapiens, UniProt O75381). Kind of data set: Inhibition of biotinylated PEX5-derived ALSENWAQEFLA binding to human N-terminal His-tagged PEX14 (21 to 84 residues) expressed in Escherichia coli BL21 by Alphascreen assay. The method, boiled down: (§1)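 His-tagged PEX14 (21-84) at 3 nM with 10 nM biotinylated peptide in PBS containing 5 mg/mL BSA and 0.01% Tween-80; 5 µg/mL streptavidin donor and nickel chelate acceptor beads; 5% DMSO held constant.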
Sequence of Peroxisomal membrane protein PEX14 (O75381 whole entry, change not shown, the tested form may be a part): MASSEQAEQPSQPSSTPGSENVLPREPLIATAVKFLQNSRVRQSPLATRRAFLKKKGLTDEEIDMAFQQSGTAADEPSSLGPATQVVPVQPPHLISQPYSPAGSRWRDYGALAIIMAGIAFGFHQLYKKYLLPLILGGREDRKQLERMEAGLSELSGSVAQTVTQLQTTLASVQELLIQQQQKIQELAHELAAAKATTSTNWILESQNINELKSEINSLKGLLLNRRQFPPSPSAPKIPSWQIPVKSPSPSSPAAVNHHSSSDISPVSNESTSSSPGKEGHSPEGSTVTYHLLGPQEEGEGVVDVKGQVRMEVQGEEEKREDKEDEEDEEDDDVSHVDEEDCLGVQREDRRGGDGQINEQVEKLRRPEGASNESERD

A short description of data set [2]: Selectivity index, ratio of EC50 for human HepG2 cells to EC50 for antitrypanosomal activity against bloodstream form of Trypanosoma brucei brucei Lister 427.
Data set [3] is described as follows: Inhibition of biotinylated PEX5-derived ALSENWAQEFLA binding to Trypanosoma brucei N-terminal His-tagged PEX14 (21 to 84 residues) expressed in Escherichia coli BL21 by Alphascreen assay. A digest of the protocol: as §1
For a further data set, the system named is HepG2. In words: Cytotoxicity against human HepG2 cells assessed as reduction in cell viability measured after 66 hrs by resazurin dye based fluorescence assay. Particulars: HepG2, 66 h.
Data set [4] in a line: Inhibition of biotinylated PEX5-derived ALSENWAQEFLA binding to Trypanosoma cruzi N-terminal His-tagged PEX14 (21 to 84 residues) expressed in Escherichia coli BL21 by Alphascreen assay. A digest of the protocol: as §1
Data set [5] deals with Trypanosoma brucei brucei. In words: Antitrypanosomal activity against bloodstream form of Trypanosoma brucei brucei Lister 427 after 66 hrs by Resazurin dye-based fluorescence assay. In kind it is functional, organism-based. Particulars: Lister 427, 66 h.

Regarding `COc1ccc(CN2CCc3nn4c(c3C2)CN(Cc2cccc3ccccc23)C4=O)c2ccccc12`, the pEC50 in data set [1] was < 3.00; in data set [3], 3.99; in the data set on HepG2, < 4.30; in data set [4], 3.35; in data set [5], 5.25. Besides, the selectivity ratio in data set [2] is > 8.9.

With `COc1ccc(CN2CCc3nn4c(c3C2)C(=O)N(Cc2cccc3ccccc23)CC4)c2ccccc12`, the pEC50 in data set [1] was < 3.00; in data set [3] it was 4.31; with HepG2, < 4.30; in data set [4], 3.33; in data set [5] it was 5.19. Further, the selectivity ratio in data set [2] is > 7.8.

`COc1ccc(CN2CCc3c(c(C(=O)NCc4cccc5ccccc45)nn3CCN3CCOCC3)C2)c2ccccc12`: the pEC50 in data set [1] is 3.78; in data set [3] it was 4.06; in the data set with HepG2 it was 4.38; in data set [4] it was 3.79; in data set [5], 5.45. Besides, in data set [2], the selectivity ratio turned out to be 11.7.
